# Source: PubChem (several laboratories)
# Shown are actives, neighbours in structure and some others; about 5.8% of the full set was active somewhere.
# ROMK mod = modulators of human ROMK potassium channel | P48048 | Tet-inducible ROMK, thallium flux fluorescence; actives lie on both sides | B-score at 10 µM | AID 1918 | 2% of 130,000 active;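 active = signal ratio slope over the read window, or its plate-corrected B-score, at least 3 SD from the plate mean, either direction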;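 also: B-score of the F/F0 ratio slope over 7 to 12 s after thallium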
# WT yeast gro inh = growth inhibition of WT yeast, mitochondrial fusion screen; mitochondrial fusion phenotypic screen, WT strain; inhibition, % at 10 µM; 2.1% of 190,000 active; AID 1362; in the data active = inhibition above about 58%; tested in S. cerevisiae
# p47phox inh = p47phox (human) inhibition; P14598; p47phox/p22phox peptide binding, fluorescence polarization, 2 h; inhibition, % at 24.7 µM; 0.53% of 220,000 active;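 active = inhibition above about 30%, limit read from the data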;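 also: 0% = p47phox with labelled peptide and 100% = labelled peptide alone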
# RBBP9 inh = inhibitors of human serine hydrolase RBBP9. O75884. recombinant RBBP9, FP-Rh probe fluorescence polarization. inhibition, % at 7.94 µM. 0.2% of 220,000 active. AID 1515;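 active = inhibition above the campaign mean of all tested compounds plus 3 SD, cut at about 14% in these data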;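 also: plate controls were DMSO wells with RBBP9 for no effect and wells lacking RBBP9 protein for full effect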
#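 Assay system: recombinant human RBBP9; Reagent: Serine-hydrolase probe FP-Rh, 375 nM pre-mixing; Doses: 7.94 µM single dose, 0.794% DMSO; Incubation: 30 min then 45 min, 25 °C; Detection: fluorescence polarization (mP), excitation 525 nm, emission 598 nm; Evaluation: percent inhibition from mP, scaled between DMSO and no-protein wells.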
# Cl transport mod = KCC2 (human) Cl- transport modulation; 2.2% of 190,000 active; Q9H2X9; B-score of Tl+ flux slope (higher = more flux/activation; lower = inhibition) at 10 µM; KCC2 cells, thallium flux FluoZin-2 fluorescence;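 active = thallium flux slope and its plate-corrected score both differing from the plate sample mean at a set confidence after two filtering rounds, in either direction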;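 also: slope of fluorescence scaled to starting intensity during 10 to 20 s after thallium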
# Target sequence (Q9H2X9 whole entry, looked up): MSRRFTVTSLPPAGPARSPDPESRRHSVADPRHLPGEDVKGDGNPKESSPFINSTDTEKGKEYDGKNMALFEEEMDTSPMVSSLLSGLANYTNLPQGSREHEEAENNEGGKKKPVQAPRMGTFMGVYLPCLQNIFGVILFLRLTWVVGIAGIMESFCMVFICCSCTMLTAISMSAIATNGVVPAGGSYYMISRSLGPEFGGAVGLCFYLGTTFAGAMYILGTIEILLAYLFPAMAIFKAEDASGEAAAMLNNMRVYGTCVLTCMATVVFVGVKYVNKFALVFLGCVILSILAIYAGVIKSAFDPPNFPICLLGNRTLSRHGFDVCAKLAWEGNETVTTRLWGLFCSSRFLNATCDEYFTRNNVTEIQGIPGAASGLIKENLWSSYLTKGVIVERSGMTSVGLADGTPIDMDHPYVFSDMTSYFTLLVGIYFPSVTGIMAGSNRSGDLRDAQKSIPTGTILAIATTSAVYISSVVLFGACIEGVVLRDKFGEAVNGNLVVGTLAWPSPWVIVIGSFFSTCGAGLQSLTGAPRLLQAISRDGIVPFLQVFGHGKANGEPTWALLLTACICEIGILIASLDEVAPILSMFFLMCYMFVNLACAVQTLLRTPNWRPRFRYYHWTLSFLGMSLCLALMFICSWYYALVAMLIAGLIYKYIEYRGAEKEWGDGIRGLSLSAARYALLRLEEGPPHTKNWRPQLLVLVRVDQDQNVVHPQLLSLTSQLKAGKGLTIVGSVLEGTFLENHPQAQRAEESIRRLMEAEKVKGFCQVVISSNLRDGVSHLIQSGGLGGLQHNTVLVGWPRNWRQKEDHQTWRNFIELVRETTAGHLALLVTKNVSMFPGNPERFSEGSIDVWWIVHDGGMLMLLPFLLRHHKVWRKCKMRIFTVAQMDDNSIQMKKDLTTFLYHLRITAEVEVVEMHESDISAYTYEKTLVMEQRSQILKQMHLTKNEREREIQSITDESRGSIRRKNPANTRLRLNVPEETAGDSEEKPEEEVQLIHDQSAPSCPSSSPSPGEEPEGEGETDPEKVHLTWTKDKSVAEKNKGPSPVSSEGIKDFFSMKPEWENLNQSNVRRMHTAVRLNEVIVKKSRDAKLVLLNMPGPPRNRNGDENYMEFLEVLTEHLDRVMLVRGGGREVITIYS
# 14-3-3 Bad PPI = disrupts binding of bovine 14-3-3 zeta to phospho-Bad peptide; inhibition, % at 21.7 µM; P63103; 0.71% of 220,000 active; TR-FRET 14-3-3zeta/Dy647-pBad peptide displacement, 1 h;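 active = inhibition above about 70%, limit read from the data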;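 also: 0% = full 14-3-3 plus peptide FRET controls and 100% = background without 14-3-3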
# Numbers without * were called inactive; . = no result shown; [ ] = remark or other dose.
SMILES,ROMK mod,WT yeast gro inh,p47phox inh,RBBP9 inh,Cl transport mod,14-3-3 Bad PPI
O=C1c2ccccc2NC(c2ccc(-c3ccc(Br)cc3)o2)N1O (centres undefined),.,0,-8,-4,8.6*,-6
CCCOc1nc(C)cc(COC)c1C(N)=O,-0.0016,0,-10,-3,0.0064,-11
O=C(Nc1cc(Cl)cc(Cl)c1)C(c1ccccc1)N1CCCCC1 (centres undefined),-0.52,66*,-12,-11,1.5,-9
O=C(c1ccc(F)cc1)C(CCCCCC(CN1CCOCC1)C(=O)c1ccc(F)cc1)CN1CCOCC1 (centres undefined),.,6,0,-7,0.48,70*
CS(=O)(=O)N(CC(=O)NCc1ccc2c(c1)OCO2)c1ccc(Cl)cc1,0.15,80*,2,7,0.6,5
C#CC1(NC(=O)NCCCC)CCCCC1,0.062,4,57*,13,.,-5
CC1CCCN(CCOCCOc2ccc(Cl)cc2Br)C1 (centres undefined),-2.6,-16,-12,0,0.13,71*
Cc1cc(C)n(CCNC(=O)CC2C(=O)NCCN2Cc2ccccc2C(F)(F)F)n1 (centres undefined),0.17,3,14,8,0.083,-5
CC(C)(C)NC(=O)c1ccc2nsnc2c1,0.17,-36,-11,-4,0.82,90*[fluorescence artefact?]
CSc1ccc(/C=N/NC(=O)CNc2ccc3ccccc3c2)cc1,0.74,65*,0,6,0.45,-1
CC(C)COc1ccc(C(=O)CCN2CCCCC2)cc1,.,10,-2,-7,-1.2,79*
Cc1ccc(COn2c(-c3ccc(Cl)cc3Cl)nc3ncccc32)cc1,-0.065,71*,-4,-6,-1.3,27
Cc1ccc(S(=O)(=O)N(CCCO)CC(O)CON=C2c3ccccc3-c3ccccc32)cc1 (centres undefined),.,59*,-39,-21,-0.85,12
NS(=O)(=O)c1ccc(NC(=O)COC(=O)CCc2ccc(S(=O)(=O)N3CCOCC3)cc2)cc1,.,.,-12,-7,0.079,10
S=c1[nH]nc(-c2ccco2)n1/N=C/c1ccc(Cl)c(Cl)c1,.,76*,-2,-11,3.9,3
O=[N+]([O-])c1ccc(NCCCNS(=O)(=O)c2ccccc2)c(Cl)c1,-1.8,21,-3,-4,-0.44,23
CCOC(=O)Nc1ccc(S(=O)(=O)NCc2ccccc2)cc1,0.84,16,38*,-6,0.018,-6
O=C(CN(C(=O)c1csnn1)c1cccc2ccccc12)NC1CCCC1,-0.019,-4,-8,-5,-0.6,2
O=C(c1ccccn1)N1N=C2/C(=C/c3ccc(F)cc3)CCCC2C1c1ccc(F)cc1 (centres undefined),.,74*,-2,-6,-0.33,0
O=[N+]([O-])c1ccc(Oc2ccc(S(=O)(=O)N3CCCCC3)cc2)cc1,.,15,2,-3,0.018,-15
CCOc1cc(NC(=S)NCC2CCCO2)c(OCC)cc1NC(=O)CC(C)C (centres undefined),0.043,-2,-7,-3,0.63,-5
CCCCOC(=O)Nc1cccc(C(=O)OCC)c1,.,73*,-1,-14,0.38,4
Cn1c(O)c(/C=N/Nc2ccccc2)c(=O)n(C)c1=O,-0.089,67*,1,-11,0.19,-8
COC(=O)c1cc(NC(=S)Nc2cc(Cl)cc(Cl)c2)cc(C(=O)OC)c1,2.5,77*,-56,-8,-0.037,-5
CCOc1ccc(C(=O)NCC(c2cccs2)N(C)C)cc1 (centres undefined),-0.09,-2,-4,-2,0.052,-7
SMILES,ROMK mod,WT yeast gro inh,p47phox inh,RBBP9 inh,Cl transport mod,14-3-3 Bad PPI
Fc1ccc(NC(=S)Nc2ccccc2OC(F)F)cc1Cl,.,62*,-13,3,1.6,-7
CCn1c2ccccc2c2cc(CN3CCN(S(C)(=O)=O)CC3)ccc21,.,7,-11,0,-0.96,-5
C=CCn1c[n+](CC(=O)c2ccc(Br)s2)c2ccccc21,.,-1,-2,-6,0.59,-2
Cc1ccc(Nc2nnc(SCC(=O)Nc3cccc(S(=O)(=O)NC4=NCCCCC4)c3)s2)cc1,.,-11,-19,-3,-3.6,-5
COc1cc(/C=N/Nc2nc(=O)[nH]nc2C)cc([N+](=O)[O-])c1O,0.31,.,8,-1,0.13,1
CC(C)N1CCN(Cc2cn[nH]c2C2CCCCC2)CC1CCO (centres undefined),.,-3,5,3,.,-14
COc1cc(Nc2nc(-c3ccccc3)c3cc(C)ccc3n2)cc(OC)c1OC,0.033,73*,-26,2,.,50
CN(C)/C=C(/C#N)C(=O)c1cccc(Oc2ccc(C(C)(C)C)cc2)c1,-1,65*,-38,-15,-1.1,-4
Cc1cc(C)c(S(=O)(=O)N2CCC(C(=O)NCc3ccc(Cl)cc3Cl)CC2)c(C)c1,-0.88,75*,-7,-2,0.94,-6
C(=C\c1ccccn1)/c1cccnc1,.,.,-2,-5,-0.9,0
CN1C(=O)c2ccc(N3CCCC3)cc2C1=O,.,-16,-16,-8,0.017,0
CC1(C)Cc2ccccc2C(/C(=N\Nc2cccc(Cl)c2)C(N)=O)=N1,-1.6,60*,-9,-9,1.2,-2
Cc1ccc(S(=O)(=O)N2CCCC2C(=O)O)s1 (centres undefined),0.14,-3,-16,1,-0.56,9
O=C(Nc1cnn(C23CC4CC(CC(C4)C2)C3)c1)c1cnn2c(C(F)(F)F)cc(-c3ccco3)nc12,.,46,33*,-10,-0.18,77*
O=C(O)CCC(=O)NNC(=O)CCC1CCCCC1,-0.18,13,10,-13,0.15,12
Cc1cccc(NC(=S)NC(=O)CCc2ccccc2)c1,.,51,-5,0,2.7,77*
COc1cc(CNn2cn[nH]c2=S)cc(Br)c1OCc1ccccc1F,0.94,72*,-5,0,-0.38,-6
CS(=O)(=O)N(CCc1ccccc1)CC(=O)N1CCCCC1,.,3,-14,-4,-0.2,7
CC(C)(C)NC(=O)C(c1cccs1)N(CC1CCCO1)C(=O)Cn1nnc(-c2cccs2)n1 (centres undefined),0.07,9,-24,1,0.17,11
Clc1ccc(OCc2noc(-c3ccsc3)n2)c(Cl)c1,.,.,-17,-5,-1.1,-4
COc1cc2c(cc1NC(=S)NC(=O)/C=C/c1ccc(OC)c(OC)c1)oc1ccccc12,.,3,37*,4,-0.0092,81*[fluorescence artefact?]
Cc1ccc2nc(-c3ccccn3)c(Nc3ccccc3C)n2c1,-0.61,76*,-8,-1,-0.059,-27
COc1ccccc1N1CCN(C(=O)c2oc3cc(C)cc(C)c3c2C)CC1,0.7,76*,-11,-2,-0.11,7
C#CCOCCOCCOCCNc1nc(N2CCN(C(=O)[C@H]([C@@H](C)CC)n3cc(CCC(=O)O)nn3)CC2)nc(N2CCN(C(=O)[C@H](C)n3cc(CCCN=C(N)N)nn3)CC2)n1,-0.31,-14,-4,-8,-0.6,9
